Results published in ChEMBL document CHEMBL2331108, “Synthesis and biological evaluation of a new series of hexahydro-2H-pyrano[3,2-c]quinolines as novel selective σ1 receptor ligands” (J Med Chem, 2013).

What was measured:
[1] = Displacement of [3H]-Di-o-tolyguanidine from guinea pig sigma2 receptor after 120 mins by liquid scintillation counting analysis; design: species or system Cavia porcellus
[2] = biological target: Voltage-gated inwardly rectifying potassium channel KCNH2 (Homo sapiens, UniProt Q12809); test: Binding affinity to human ERG channel by patch clamp assay
Salmonella typhimurium = test: Genotoxicity in Salmonella typhimurium by Ames test; format: toxicity, organism-based; details: salmonella enterica subsp. enterica serovar typhimurium
HepG2 [3] = test: Cytotoxicity against human HepG2 cells up to 100 uM by neutral red uptake assay; format: cell-based
HepG2 [4] = test: Cytotoxicity against human HepG2 cells up to 100 uM by MTT assay; format: cell-based
Cytochrome P450 2C9 = Cytochrome P450 2C9 (Homo sapiens, UniProt P11712); test: Inhibition of human recombinant CYP2C9; format: ADME
Cytochrome P450 2C19 = Cytochrome P450 2C19 (Homo sapiens, UniProt P33261); test: Inhibition of human recombinant CYP2C19; format: ADME
Cytochrome P450 1A2 = biological target: T1, Cytochrome P450 1A2 (Homo sapiens, UniProt P05177); test: Inhibition of human recombinant CYP1A2; format: ADME
T1 sequence (P05177 whole entry): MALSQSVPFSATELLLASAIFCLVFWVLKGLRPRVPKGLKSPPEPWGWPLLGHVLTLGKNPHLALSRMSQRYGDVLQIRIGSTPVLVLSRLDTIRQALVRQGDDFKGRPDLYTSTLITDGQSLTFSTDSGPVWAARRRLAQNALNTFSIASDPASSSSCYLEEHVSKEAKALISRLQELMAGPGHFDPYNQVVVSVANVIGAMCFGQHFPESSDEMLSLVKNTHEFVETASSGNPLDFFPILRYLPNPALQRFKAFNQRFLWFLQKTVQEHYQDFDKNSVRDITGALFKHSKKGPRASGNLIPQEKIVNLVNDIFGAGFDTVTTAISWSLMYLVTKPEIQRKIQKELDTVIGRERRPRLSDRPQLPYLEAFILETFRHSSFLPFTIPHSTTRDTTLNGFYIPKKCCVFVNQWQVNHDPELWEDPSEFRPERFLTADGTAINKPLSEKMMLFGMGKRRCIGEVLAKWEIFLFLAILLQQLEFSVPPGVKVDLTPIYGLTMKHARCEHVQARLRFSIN

Mus musculus [5] = test: Antinociceptive activity in CD1 mouse assessed as inhibition of formalin-induced pain at 80 mg/kg, ip administered 15 mins before formalin-challenge measured after 15 to 30 mins; format: functional; details: route intraperitoneal
How it was run: (§1)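 Male CD1 mice, 6–8 weeks old (n = 8–12 per group), were dosed ip at 10 mL/kg in 0.5% HPMC vehicle. 15 min later, 20 μL of 2.5% formalin (0.92% formaldehyde) was injected into the right hind paw, midplantar. Licking/biting time was scored 0–5 min (phase I) and 15–30 min (phase II).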

Mus musculus [6] = test: Antinociceptive activity in CD1 mouse assessed as inhibition of formalin-induced pain at 40 mg/kg, ip administered 15 mins before formalin-challenge measured after 15 to 30 mins; format: functional; details: route intraperitoneal; how it was run: as §1
Mus musculus [7] = test: Antinociceptive activity in CD1 mouse assessed as inhibition of capsaicin-induced mechanical hypersensitivity at 80 mg/kg, po administered 30 mins before capsaicin-challenge measured after 15 mins; format: functional
[8] = biological target: 5-hydroxytryptamine receptor 2B (Homo sapiens, UniProt P41595); test: Binding affinity to human 5-HT2B receptor
[9] = Dissociation constant, pKa of the compound; format: physicochemical
How it was run: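 pKa measured experimentally by pH-metric titration on an automated GlpKa instrument.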

[10] = biological target: Sigma non-opioid intracellular receptor 1 (Homo sapiens, UniProt Q99720); test: Displacement of [3H]-(+)-pentazocine from human sigma1 receptor transfected in HEK293 cells after 120 mins by liquid scintillation counting analysis; format: cell-based
Cytochrome P450 2D6 = Cytochrome P450 2D6 (Homo sapiens, UniProt P10635); test: Inhibition of human recombinant CYP2D6; format: ADME
Cytochrome P450 3A4 = Cytochrome P450 3A4 (Homo sapiens, UniProt P08684); test: Inhibition of human recombinant CYP3A4; format: ADME
Liver microsomes [11] = test: Intrinsic clearance in human liver microsomes assessed per milligram of protein; format: ADME, Microsome
Liver microsomes [12] = test: Intrinsic clearance in rat liver microsomes assessed per milligram of protein; format: ADME, Microsome
Liver = test: Intrinsic clearance in mouse liver microsomes assessed per milligram of protein; format: ADME, Microsome
[13] = Kinetic solubility of the compound; format: physicochemical; details: read-out: Kinetic_solubility
How it was run: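 Kinetic solubility: compound solution at 1% DMSO in phosphate buffer, pH 7.4, quantified by HPLC.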

Mus musculus [14] = test: Antinociceptive activity in ip dosed CD1 mouse assessed as inhibition of formalin-induced pain administered 15 mins before formalin-challenge measured after 15 to 30 mins; format: functional, organism-based; how it was run: as §1

Chain of Sigma non-opioid intracellular receptor 1 (Q99720 whole entry): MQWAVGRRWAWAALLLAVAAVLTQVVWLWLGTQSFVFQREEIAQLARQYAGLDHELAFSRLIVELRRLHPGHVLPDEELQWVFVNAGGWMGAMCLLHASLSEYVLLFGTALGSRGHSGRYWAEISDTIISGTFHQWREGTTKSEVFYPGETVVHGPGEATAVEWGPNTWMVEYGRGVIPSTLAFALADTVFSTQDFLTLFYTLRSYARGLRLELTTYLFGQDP
Chain of Cytochrome P450 2D6 (P10635 whole entry): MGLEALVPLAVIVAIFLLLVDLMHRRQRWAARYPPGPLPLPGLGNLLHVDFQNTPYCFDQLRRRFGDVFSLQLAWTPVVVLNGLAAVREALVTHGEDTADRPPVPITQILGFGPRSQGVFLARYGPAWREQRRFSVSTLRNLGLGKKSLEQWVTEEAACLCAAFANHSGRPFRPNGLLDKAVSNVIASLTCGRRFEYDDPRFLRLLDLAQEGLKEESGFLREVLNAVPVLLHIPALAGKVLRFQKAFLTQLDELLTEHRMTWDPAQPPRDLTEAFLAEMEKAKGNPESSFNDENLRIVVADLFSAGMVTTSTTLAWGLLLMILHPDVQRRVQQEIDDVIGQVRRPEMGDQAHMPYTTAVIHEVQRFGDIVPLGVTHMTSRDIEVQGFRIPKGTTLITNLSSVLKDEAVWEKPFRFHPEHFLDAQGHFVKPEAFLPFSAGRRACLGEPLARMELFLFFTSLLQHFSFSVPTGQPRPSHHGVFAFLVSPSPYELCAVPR
Chain of Cytochrome P450 2C19 (P33261 whole entry): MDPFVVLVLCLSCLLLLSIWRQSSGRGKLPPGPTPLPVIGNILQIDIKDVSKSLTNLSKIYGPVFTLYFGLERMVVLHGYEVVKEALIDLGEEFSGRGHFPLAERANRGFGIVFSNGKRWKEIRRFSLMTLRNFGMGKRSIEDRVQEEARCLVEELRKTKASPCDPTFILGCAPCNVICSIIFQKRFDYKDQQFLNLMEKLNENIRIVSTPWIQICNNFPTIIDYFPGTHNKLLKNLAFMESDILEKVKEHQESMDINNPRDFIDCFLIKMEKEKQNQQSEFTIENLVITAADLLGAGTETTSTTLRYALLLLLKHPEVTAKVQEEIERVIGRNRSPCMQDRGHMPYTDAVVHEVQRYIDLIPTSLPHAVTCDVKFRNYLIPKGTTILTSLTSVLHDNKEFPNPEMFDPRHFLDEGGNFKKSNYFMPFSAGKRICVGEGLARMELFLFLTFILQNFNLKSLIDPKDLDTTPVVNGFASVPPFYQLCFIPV
Chain of Voltage-gated inwardly rectifying potassium channel KCNH2 (Q12809 whole entry): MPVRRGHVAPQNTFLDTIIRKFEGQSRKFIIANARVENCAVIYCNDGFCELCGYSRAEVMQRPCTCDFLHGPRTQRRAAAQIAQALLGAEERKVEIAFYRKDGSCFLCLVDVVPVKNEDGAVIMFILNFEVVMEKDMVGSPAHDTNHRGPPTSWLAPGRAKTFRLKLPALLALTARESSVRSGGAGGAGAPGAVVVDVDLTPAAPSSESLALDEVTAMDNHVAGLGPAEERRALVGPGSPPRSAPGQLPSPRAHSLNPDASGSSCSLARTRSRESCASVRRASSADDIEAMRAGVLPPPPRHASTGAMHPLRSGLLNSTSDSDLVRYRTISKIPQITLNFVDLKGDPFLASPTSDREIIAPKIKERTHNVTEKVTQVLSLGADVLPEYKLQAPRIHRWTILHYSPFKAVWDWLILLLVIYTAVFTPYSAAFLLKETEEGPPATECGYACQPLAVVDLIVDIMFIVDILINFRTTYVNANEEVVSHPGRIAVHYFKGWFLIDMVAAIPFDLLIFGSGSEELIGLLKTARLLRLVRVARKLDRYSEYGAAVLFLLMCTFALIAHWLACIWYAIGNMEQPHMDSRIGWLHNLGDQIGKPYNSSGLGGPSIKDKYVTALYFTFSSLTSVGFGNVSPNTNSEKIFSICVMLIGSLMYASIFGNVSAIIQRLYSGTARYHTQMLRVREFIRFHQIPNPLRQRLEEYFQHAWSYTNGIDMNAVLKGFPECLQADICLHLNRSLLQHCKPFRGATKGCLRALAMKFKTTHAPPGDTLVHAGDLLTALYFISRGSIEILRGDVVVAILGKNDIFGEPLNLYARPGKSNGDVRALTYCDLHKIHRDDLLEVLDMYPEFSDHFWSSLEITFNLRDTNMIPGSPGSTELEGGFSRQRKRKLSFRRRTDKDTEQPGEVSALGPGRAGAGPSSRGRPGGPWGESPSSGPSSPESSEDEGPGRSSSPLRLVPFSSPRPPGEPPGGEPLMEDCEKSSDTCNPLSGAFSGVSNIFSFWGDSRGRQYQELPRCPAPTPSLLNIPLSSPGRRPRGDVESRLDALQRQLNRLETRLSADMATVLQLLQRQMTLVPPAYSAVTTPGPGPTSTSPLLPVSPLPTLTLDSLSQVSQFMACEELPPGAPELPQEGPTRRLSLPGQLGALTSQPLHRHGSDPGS
Chain of Cytochrome P450 3A4 (P08684 whole entry): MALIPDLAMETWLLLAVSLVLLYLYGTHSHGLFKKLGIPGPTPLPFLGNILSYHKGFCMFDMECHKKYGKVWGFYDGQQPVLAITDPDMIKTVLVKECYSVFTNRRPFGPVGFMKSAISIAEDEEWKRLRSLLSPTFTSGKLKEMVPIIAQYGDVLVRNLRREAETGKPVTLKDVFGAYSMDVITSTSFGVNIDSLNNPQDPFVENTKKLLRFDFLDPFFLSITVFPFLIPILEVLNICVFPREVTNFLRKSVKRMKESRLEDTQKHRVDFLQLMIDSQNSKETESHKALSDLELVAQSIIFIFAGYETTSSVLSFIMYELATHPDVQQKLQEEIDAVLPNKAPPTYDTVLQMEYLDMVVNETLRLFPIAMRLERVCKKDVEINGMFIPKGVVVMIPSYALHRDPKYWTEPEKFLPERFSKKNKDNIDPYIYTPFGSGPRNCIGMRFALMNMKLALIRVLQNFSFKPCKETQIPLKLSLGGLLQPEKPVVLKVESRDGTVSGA
Chain of Cytochrome P450 2C9 (P11712 whole entry): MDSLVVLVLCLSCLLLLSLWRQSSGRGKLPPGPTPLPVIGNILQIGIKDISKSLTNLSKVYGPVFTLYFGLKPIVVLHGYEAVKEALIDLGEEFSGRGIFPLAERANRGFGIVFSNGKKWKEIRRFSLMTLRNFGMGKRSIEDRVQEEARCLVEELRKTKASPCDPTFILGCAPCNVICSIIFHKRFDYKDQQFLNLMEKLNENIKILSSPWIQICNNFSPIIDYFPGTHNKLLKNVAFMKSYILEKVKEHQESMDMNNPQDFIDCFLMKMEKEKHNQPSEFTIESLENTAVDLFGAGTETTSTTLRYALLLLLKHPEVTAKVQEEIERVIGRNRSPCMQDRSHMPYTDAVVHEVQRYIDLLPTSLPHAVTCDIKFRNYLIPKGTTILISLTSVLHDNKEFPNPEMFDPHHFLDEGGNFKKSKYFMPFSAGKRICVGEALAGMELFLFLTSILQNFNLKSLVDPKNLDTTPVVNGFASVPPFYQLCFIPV
Chain of 5-hydroxytryptamine receptor 2B (P41595 whole entry): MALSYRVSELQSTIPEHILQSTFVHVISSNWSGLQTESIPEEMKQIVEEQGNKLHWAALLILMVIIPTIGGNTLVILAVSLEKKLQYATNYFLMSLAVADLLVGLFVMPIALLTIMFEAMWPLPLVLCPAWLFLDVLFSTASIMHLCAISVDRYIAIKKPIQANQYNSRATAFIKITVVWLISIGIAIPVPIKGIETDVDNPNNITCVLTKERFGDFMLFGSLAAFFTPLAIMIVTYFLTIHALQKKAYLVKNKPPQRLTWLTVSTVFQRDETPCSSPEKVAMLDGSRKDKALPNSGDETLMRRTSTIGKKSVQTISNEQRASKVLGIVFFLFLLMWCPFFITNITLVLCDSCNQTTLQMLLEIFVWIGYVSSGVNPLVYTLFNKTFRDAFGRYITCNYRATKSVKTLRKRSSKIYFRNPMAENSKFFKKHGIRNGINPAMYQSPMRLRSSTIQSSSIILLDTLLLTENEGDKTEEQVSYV

Compound: Cc1cc(OCCN2CCOCC2)nn1-c1ccc2ccccc2c1
- Ki [1]: 1000 nM

Compound: CC(C)CCOc1ccc2c(c1)[C@H]1OCCC[C@H]1[C@@H](C1CCOCC1)N2 [listing 1 of 2 here]
- IC50 [2]: > 10000 nM
- Activity (Salmonella typhimurium): Non-toxic
- Activity (HepG2 [3]): Non-toxic
- Activity (HepG2 [4]): Non-toxic
- IC50 (Cytochrome P450 2C9): > 5000 nM
- IC50 (Cytochrome P450 2C19): > 5000 nM
- IC50 (Cytochrome P450 1A2): > 5000 nM
- inhibition in vivo at 80 mg/kg (Mus musculus [5]): 81%
- inhibition in vivo at 40 mg/kg (Mus musculus [6]): 40%
- inhibition in vivo at 80 mg/kg (Mus musculus [7]): 63%
- Ki [8]: 5300 nM
- pKa [9]: 3.8
- Ki [1]: 1000 nM
- Ki [10]: 30 nM
- IC50 (Cytochrome P450 2D6): > 5000 nM
- IC50 (Cytochrome P450 3A4): > 5000 nM
- CLH (Liver microsomes [11]): 5 µL/min
- CLH (Liver microsomes [12]): 21.7 µL/min
- CLH (Liver): 15.1 µL/min

Compound: CCCCCc1ccc2c(c1)[C@H]1OCCC[C@H]1[C@@H](C1CCCCC1)N2
- solubility kinetic [13]: < 1 µM
- Ki [1]: 1000 nM
- Ki [10]: 19 nM

Compound: CCCCCc1ccc2c(c1)[C@@H]1OCCC[C@@H]1[C@H](C1CCCCC1)N2
- Ki [1]: 1000 nM
- Ki [10]: > 1000 nM

Compound: CC(C)CCOc1ccc2c(c1)[C@H]1OCCC[C@H]1[C@@H](C1CCCCC1)N2
- solubility kinetic [13]: < 1 µM
- Ki [1]: 1000 nM
- Ki [10]: 14 nM

Compound: CC(C)CCOc1ccc2c(c1)[C@@H]1OCCC[C@@H]1[C@H](C1CCCCC1)N2
- Ki [1]: 1000 nM
- Ki [10]: > 1000 nM

Compound: CC(C)CCOc1ccc2c(c1)[C@@H]1OCCC[C@@H]1[C@H](C1CCOCC1)N2
- Ki [1]: 1000 nM
- Ki [10]: > 1000 nM

Compound: CC(C)CCOc1ccc2c(c1)[C@H]1OCCC[C@H]1[C@@H](C1CCOCC1)N2 [listing 2 of 2 here]
- inhibition (Mus musculus [14]): Dose-dependent effect

Compound: CCCCOc1ccc2c(c1)[C@H]1OCC[C@H]1[C@@H](C1CCCCC1)N2 (racemic)
- Ki [1]: 1000 nM
- Ki [10]: > 1000 nM

Compound: CC(C)CCOc1ccc2c(c1)[C@H]1OCC[C@H]1[C@@H](C1CCCCC1)N2 (racemic)
- Ki [1]: 1000 nM
- Ki [10]: 108 nM

Compound: CCCCCc1ccc2c(c1)[C@H]1OCCC[C@H]1[C@@H](C(CC)CC)N2 (racemic)
- Ki [1]: 1000 nM
- Ki [10]: 410 nM

Compound: CCCCCc1ccc2c(c1)[C@H]1OCCC[C@H]1[C@@H](C1CCOCC1)N2 (racemic)
- Ki [1]: 1000 nM
- Ki [10]: 67 nM

Compound: CCCCOc1ccc2c(c1)[C@H]1OCCC[C@H]1[C@@H](C1CC1)N2 (racemic)
- Ki [1]: 1000 nM
- Ki [10]: > 1000 nM

Compound: CCCCOc1ccc2c(c1)[C@H]1OCCC[C@H]1[C@@H](c1ccccc1)N2 (racemic)
- Ki [1]: 1000 nM
- Ki [10]: > 1000 nM

Compound: CC(C)CCOc1ccc2c(c1)[C@H]1OCCC[C@H]1[C@@H](C1CCCC1)N2 (racemic)
- Ki [1]: 1000 nM
- Ki [10]: 124 nM

Compound: CC(C)CCOc1ccc2c(c1)[C@H]1OCCC[C@H]1[C@@H](C1CCOCC1)N2 (racemic)
- Ki [10]: 84 nM

Compound: CC(C)CCOc1ccc2c(c1)[C@H]1OCCC[C@H]1[C@@H](C1CCNCC1)N2 (racemic)
- Ki [1]: 1000 nM
- Ki [10]: 536 nM

Compound: CCN1CCC([C@H]2Nc3ccc(OCCC(C)C)cc3[C@H]3OCCC[C@H]32)CC1 (racemic)
- Ki [1]: 1000 nM
- Ki [10]: 317 nM

Compound: CC(C)CCOc1ccc2c(c1)[C@H]1OCCC[C@H]1[C@@H](C1CCN(Cc3ccccc3)CC1)N2 (racemic)
- solubility kinetic [13]: < 1 µM
- Ki [1]: 1000 nM
- Ki [10]: 15 nM

Compound: CCCCCc1ccc2c(c1)[C@H]1OCCC[C@H]1[C@@H](C1CCCCC1)N2 (racemic)
- Ki [10]: 43 nM

Compound: CC(C)CCOc1ccc2c(c1)[C@H]1OCCC[C@H]1[C@@H](C1CCCCC1)N2 (racemic)
- Ki [10]: 52 nM

Compound: Clc1cccc(Oc2ccc3c(c2)[C@H]2OCCC[C@H]2[C@@H](C2CCCCC2)N3)c1 (racemic)
- Ki [1]: 1000 nM
- Ki [10]: 377 nM

Compound: Clc1cccc(Oc2ccc3c(c2)[C@H]2OCCC[C@H]2[C@H](C2CCCCC2)N3)c1 (racemic)
- Ki [1]: 1000 nM
- Ki [10]: > 1000 nM

Compound: Clc1ccccc1Oc1ccc2c(c1)[C@H]1OCCC[C@H]1[C@@H](C1CCCCC1)N2 (racemic)
- Ki [1]: 1000 nM
- Ki [10]: > 1000 nM

Compound: Clc1ccc(Oc2ccc3c(c2)[C@H]2OCCC[C@H]2[C@@H](C2CCCCC2)N3)cc1Cl (racemic)
- Ki [1]: 1000 nM
- Ki [10]: 79 nM

Compound: c1ccc(Oc2ccc3c(c2)[C@H]2OCCC[C@H]2[C@@H](C2CCCCC2)N3)cc1 (racemic)
- Ki [1]: 1000 nM
- Ki [10]: > 1000 nM

Compound: c1ccc2c(c1)N[C@H](C1CCCCC1)[C@@H]1CCCO[C@H]21 (racemic)
- Ki [1]: 1000 nM
- Ki [10]: > 1000 nM

Compound: CCCCc1ccc2c(c1)[C@H]1OCCC[C@H]1[C@@H](C1CCCCC1)N2 (racemic)
- Ki [1]: 1000 nM
- Ki [10]: > 1000 nM

Compound: CCCCOc1ccc2c(c1)[C@H]1OCCC[C@H]1[C@@H](C1CCCCC1)N2 (racemic)
- Ki [1]: 1000 nM
- Ki [10]: 178 nM

Compound: Fc1ccc(COc2ccc3c(c2)[C@H]2OCCC[C@H]2[C@@H](C2CCCCC2)N3)cc1 (racemic)
- Ki [1]: 1000 nM
- Ki [10]: > 1000 nM

Compound: c1cc2c(cc1C1CCCCC1)[C@H]1OCCC[C@H]1[C@@H](C1CCCCC1)N2 (racemic)
- Ki [1]: 1000 nM
- Ki [10]: > 1000 nM

Compound: c1ccc(-c2ccc3c(c2)[C@H]2OCCC[C@H]2[C@@H](C2CCCCC2)N3)cc1 (racemic)
- Ki [1]: 1000 nM
- Ki [10]: > 1000 nM

Compound: CCCNS(=O)(=O)c1ccc2c(c1)[C@H]1OCCC[C@H]1[C@@H](C1CCCCC1)N2 (racemic)
- Ki [1]: 1000 nM
- Ki [10]: > 1000 nM

Compound: O=C(Nc1ccc2c(c1)[C@H]1OCCC[C@H]1[C@@H](C1CCCCC1)N2)c1ccccc1 (racemic)
- Ki [1]: 1000 nM
- Ki [10]: > 1000 nM

Compound: Clc1ccc(Oc2ccc3c(c2)[C@H]2OCC[C@H]2[C@@H](C2CCCCC2)N3)cc1 (racemic)
- Ki [1]: 1000 nM
- Ki [10]: 302 nM

Compound: CCCCCc1ccc2c(c1)[C@H]1OCC[C@H]1[C@@H](C1CCCCC1)N2 (racemic)
- Ki [1]: 1000 nM
- Ki [10]: 245 nM

Compound: Clc1ccc(Oc2ccc3c(c2)[C@H]2OCCC[C@H]2[C@@H](C2CCCCC2)N3)cc1 (racemic)
- solubility kinetic [13]: < 0.4 µM
- Ki [1]: > 1000 nM
- Ki [10]: 194 nM

Compound: Clc1ccc(Oc2ccc3c(c2)[C@H]2OCCC[C@H]2[C@H](C2CCCCC2)N3)cc1 (racemic)
- Ki [1]: 1000 nM
- Ki [10]: > 1000 nM

Compound: O=C(CCCN1CCC(O)(c2ccc(Cl)cc2)CC1)c1ccc(F)cc1 [HALOPERIDOL]
- Ki [1]: 1000 nM
